Consider five compounds from ChEMBL document CHEMBL4765441, “Design, synthesis and anti-cancer activity of pyrrole-imidazole polyamides through target-downregulation of c-kit gene expression” (Eur J Med Chem, 2020).

SMILES strings stand for the structures. Counter-ions that a name gives are not always drawn. Active and inactive are the calls of the source. The rule behind the calls is not given here.

Experiment [1] concerns dsDNA. The experiment is described as follows: Binding affinity to 5'-AGGGGAGGCGAGGAGGGGCGTGGCCGG-3'/3'-TCCCCTCCGCTCCTCCCCGCACCGGCC-5' dsDNA (unknown origin) at 0 to 32 uM by SYBR GOLD staining based EMSA. As to conditions: Homo sapiens; dose 0-32 µM. It is filed as nucleic-acid assay. Summed up:
(§1)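 Target 27-bp c-kit promoter duplex, annealed at 95 °C, then incubated overnight with or without compound in pH 7.4 buffer (10 mM Tris-HCl, 10 mM KCl, 0.1 mM EDTA). Mixtures run on 16% native polyacrylamide gel at 150 V for 3 h. Gels stained with SYBR Gold for 30 min and imaged on a gel documentation system.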

In experiment [2] the test system is dsDNA. Nature of the experiment: Binding affinity to 5'-AGGGGAGGCGAGGAGGGGCGTGGCCGG-3'/3'-TCCCCTCCGCTCCTCCCCGCACCGGCC-5' dsDNA (unknown origin) by SYBR GOLD staining based EMSA. Type of experiment: nucleic-acid assay. As to conditions: Homo sapiens. Summed up:
as §1
(In general: In EMSA bound probe runs differently from free probe, usually more slowly.)

Experiment [3] concerns dsDNA. The experiment is described as follows: Binding affinity to 5'-AGGGGAGGCGAGGAGGGGCGTGGCCGG-3'/3'-TCCCCTCCGCTCCTCCCCGCACCGGCC-5' dsDNA (unknown origin) by circular dichroism spectroscopic analysis. It is filed as nucleic-acid assay. As to conditions: Homo sapiens. Summed up: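 Target duplex annealed at 95 °C, held 24 h in pH 7.0 buffer (10 mM sodium cacodylate, 100 mM NaCl, 0.5% DMSO), then degassed. Compound titrated in at compound:DNA ratios 0.0–3.0, room temperature, 15 min equilibration per addition. CD read 225–400 nm in a 5 mm quartz cell at 100 nm/min, 5.0 nm bandwidth. Average of three parallel runs.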
(Circular dichroism is the unequal absorption of left and right circularly polarised light.)

Experiment [4] has as its system A549. The experiment is described as follows: Induction of apoptosis in human A549 cells assessed as apoptotic rate at 20 uM incubated for 36 hrs by Annexin V-FITC/propidium iodide staining-based flow cytometric analysis. It is filed as functional. (In general: In flow cytometry, cells or beads pass a laser one at a time.)
Experiment [5] concerns A549. Nature of the experiment: Inhibition of cell migration in human A549 cells at 1.5 uM incubated for 48 hrs by inverted fluorescence microscope based scratch wound healing assay. It is filed as functional. The method, boiled down:
(§2)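 20 × 10^4 cells per well grown to 80% confluence. Wound scratched with a pipette tip, washed twice with PBS and photographed under an inverted fluorescence microscope. Cells then held in serum-free medium with compound for 48 h. Migration measured as distance moved from the wound edge; mean ± SD, n = 3.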

Experiment [6] concerns A549. The experiment is described as follows: Antiproliferative activity against human A549 cells assessed as reduction in cell viability incubated for 48 hrs by xCELLigence RTCA. Type of experiment: functional, cell-based. As to conditions: A549, 48 h.
For experiment [7], the system named is dsDNA. The experiment is described as follows: Binding affinity to 5'-AGGGGAGGCGAGGAGGGGCGTGGCCGG-3'/3'-TCCCCTCCGCTCCTCCCCGCACCGGCC-5' dsDNA (unknown origin) at 1:8 DNA:compound ratio by SYBR GOLD staining based EMSA. It is filed as nucleic-acid assay. As to conditions: Homo sapiens. The method, boiled down: as §1
Experiment [8] has as its system SGC-7901. Nature of the experiment: Induction of morphological changes in human SGC7901 cells assessed as appearance of round shaped cells at 7.5 uM incubated for 36 hrs by microscopic analysis. It is filed as functional, cell-based. Summed up:
(§3)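 Cells seeded at 2 × 10^5 per well and grown 24 h. Medium then replaced with compound-containing medium. After 36 h co-culture, morphology inspected by light microscopy.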

In experiment [9] the test system is SGC-7901. The experiment is described as follows: Induction of morphological changes in human SGC7901 cells assessed as cell detachment at 7.5 uM incubated for 36 hrs by microscopic analysis. It is filed as functional, cell-based. Summed up:
as §3

The test system of experiment [10] is SGC-7901. Nature of the experiment: Down regulation of c-kit gene expression in human SGC-7901 cells at 15 uM incubated for 36 hrs by Western blot analysis. Type of experiment: functional, cell-based. Summed up:
(§4)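 Cells exposed to compound for 36 h, then lysed in RIPA and protein measured by BCA. 30 units of total protein separated by 10% SDS-PAGE, transferred to PVDF and blocked with 5% BSA. Primary antibodies, with β-tubulin as reference, at 4 °C; secondary 2 h; ECL detection. Bands quantified by densitometry, mean ± SD, n = 3.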

The subject of another experiment is MKN-45. Nature of the experiment: Antiproliferative activity against human MKN-45 cells assessed as reduction in cell viability incubated for 48 hrs by xCELLigence RTCA. The note with it: MKN-45, 48 h. Type of experiment: functional, cell-based.
The subject of another experiment is Bel-7402. The experiment is described as follows: Antiproliferative activity against human Bel-7402 cells assessed as reduction in cell viability incubated for 48 hrs by xCELLigence RTCA. Type of experiment: functional, cell-based. As to conditions: Bel-7402, 48 h.
Experiment [11] deals with A549. Nature of the experiment: Down regulation of c-kit gene expression in human A549 cells at 15 uM incubated for 36 hrs by Western blot analysis. It is filed as functional, cell-based. Summed up:
as §4

For experiment [12], the system named is SGC-7901. Nature of the experiment: Induction of morphological changes in human SGC7901 cells assessed as apoptotic body formation at 7.5 uM incubated for 36 hrs by microscopic analysis. Type of experiment: functional, cell-based. The method, boiled down:
as §3

Experiment [13] relates to SGC-7901. The experiment is described as follows: Inhibition of cell migration in human SGC7901 cells at 1.5 uM incubated for 48 hrs by inverted fluorescence microscope based scratch wound healing assay. It is filed as functional. The method, boiled down: as §2
For experiment [14], the system named is A549. The experiment is described as follows: Induction of morphological changes in human A549 cells assessed as membrane bulge at 15 uM incubated for 36 hrs by microscopic analysis. It is filed as functional, cell-based. Summed up:
as §3

For experiment [15], the system named is A549. The experiment is described as follows: Induction of morphological changes in human A549 cells assessed as cell detachment at 15 uM incubated for 36 hrs by microscopic analysis. It is filed as functional, cell-based. Summed up: as §3
Experiment [16] concerns SGC-7901. Nature of the experiment: Induction of apoptosis in human SGC7901 cells assessed as apoptotic rate at 20 uM incubated for 36 hrs by Annexin V-FITC/propidium iodide staining-based flow cytometric analysis. Type of experiment: functional.
Experiment [17] concerns SGC-7901. Nature of the experiment: Antiproliferative activity against human SGC7901 cells assessed as reduction in cell viability incubated for 48 hrs by xCELLigence RTCA. Type of experiment: functional, cell-based. The note with it: SGC-7901, 48 h.

Regarding `CC(=O)Nc1cn(C)c(C(=O)Nc2cn(C)c(C(=O)Nc3cn(C)c(C(=O)NCCC(=O)Nc4cn(C)c(C(=O)Nc5cn(C)c(C(=O)NCC[C@@H](N)C(=O)Nc6cc(C(=O)Nc7cc(C(=O)NC[C@@H](O)CC(=O)Nc8cc(C(=O)Nc9cc(C(=O)Nc%10cc(C(=O)NCCC(=O)NCCCN(C)C)n(C)c%10)n(C)c9)n(C)c8)n(C)c7)n(C)c6)n5)n4)n3)n2)n1`, the result in the experiment with dsDNA [1] was inactive.

As to `CC(=O)Nc1cn(C)c(C(=O)Nc2cn(C)c(C(=O)NCCC(=O)Nc3cn(C)c(C(=O)Nc4cn(C)c(C(=O)NCC[C@@H](N)C(=O)Nc5cc(C(=O)Nc6cc(C(=O)NC[C@@H](O)CC(=O)Nc7cc(C(=O)Nc8cc(C(=O)NCCC(=O)NCCCN(C)C)n(C)c8)n(C)c7)n(C)c6)n(C)c5)n4)n3)n2)n1`, in the experiment on dsDNA [1], the outcome was inactive.

For the compound `CC(=O)Nc1cn(C)c(C(=O)Nc2cn(C)c(C(=O)NC[C@@H](O)CC(=O)Nc3cn(C)c(C(=O)Nc4cn(C)c(C(=O)NCC[C@@H](N)C(=O)Nc5cc(C(=O)Nc6cc(C(=O)NCCC(=O)Nc7cc(C(=O)Nc8cc(C(=O)NCCC(=O)NCCCN(C)C)n(C)c8)n(C)c7)n(C)c6)n(C)c5)n4)n3)n2)n1`, the result in the experiment with dsDNA [1] was inactive.

The term inhibition denotes the percentage by which the read-out fell short of the control. The low end stands for little suppression, the high end for strong suppression. As a reminder, the IC50 is the midpoint of a concentration-inhibition curve. Regarding `CC(=O)Nc1cn(C)c(C(=O)Nc2cn(C)c(C(=O)Nc3cc(C(=O)Nc4cn(C)c(C(=O)NCCC(=O)Nc5cn(C)c(C(=O)Nc6cn(C)c(C(=O)NCC[C@@H](NC(=O)c7nc(NC(=O)c8nc(NC(=O)c9nccn9C)cn8C)cn7C)C(=O)Nc7cc(C(=O)Nc8cc(C(=O)NC[C@@H](O)CC(=O)Nc9cc(C(=O)Nc%10cn(C)c(C(=O)Nc%11cc(C(=O)Nc%12cc(C(=O)NCCC(=O)NCCCN(C)C)n(C)c%12)n(C)c%11)n%10)n(C)c9)n(C)c8)n(C)c7)n6)n5)n4)n(C)c3)n2)n1.Cl.Cl`, the figures for the Activity entry in the experiment with dsDNA [2], with A549 [4] and in the experiment on SGC-7901 [16] were “Dose-dependent effect”, 47.9% and 53.3%, respectively. Moreover, the outcome with dsDNA [3], in the experiment with dsDNA [7], in the experiment on SGC-7901 [8], in the experiment on SGC-7901 [9], in the experiment with SGC-7901 [10] and in the experiment with A549 [11] was Active. The result in the experiment with SGC-7901 [12], with A549 [14] and in the experiment on A549 [15] was Active. Further, the inhibition at 1.5 µM with A549 [5] is 73.5%; in the experiment with SGC-7901 [13] it was 80.8%. Further, the IC50 in the experiment on A549 [6] stood at 7.93 µM; with MKN-45, 19.9 µM; in the experiment with Bel-7402 it was 14.9 µM; with SGC-7901 [17] it was 6.05 µM.

Consider `Cc1ccc(NC(=O)c2ccc(CN3CCN(C)CC3)cc2)cc1Nc1nccc(-c2cccnc2)n1` [IMATINIB MESYLATE], for which the 50% inhibitory concentration (IC50) in the experiment with A549 [6] was 1.87 µM; with MKN-45, 12.2 µM; in the experiment with Bel-7402, 55.5 µM; in the experiment on SGC-7901 [17] it was 0.208 µM.
